# An excerpt weighted towards active compounds, which were near 1.5% of everything screened.
# APJ agonist – agonists of human apelin receptor APJ, primary screen, CHO-K1 cells, PathHunter beta-arrestin, luminescence; activation, % at 20 µM; 0% DMSO wells, 100% apelin; AID 2520, 2010; P35414; actives 0.11% (n = 330,000);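 active = activation more than six SD over the plate average, tested at 20 µM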;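 also: 0% = DMSO alone and 100% = apelin-13 at 10 nM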
#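 assay system = CHO-K1 APJ beta-arrestin complementation cell line | input = cell density 1000 per well | dosing = compound 20 µM once, DMSO 1% | timing = compound 90 min 25 °C, reagent 1 h | measured by = luminescence from split beta-galactosidase complementation, Galacton Star/Emerald II substrate | read-out basis = APJ agonist activity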
# APJ antagonist – antagonists of human apelin receptor APJ, primary screen, CHO-K1 cells, beta-arrestin complementation, luminescence | actives 0.32% (n = 330,000) | AID 2521, 2010 | inhibition, % at 20 µM;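 active = inhibition above about 40% at 20 µM, limit read from the data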;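 also: cells challenged with 10 nM apelin-13 agonist together with compound; plate controls were apelin-13 plus DMSO wells for no effect and DMSO wells lacking apelin-13 for full effect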
# EBI2 block – EBI2 receptor antagonists, beta-arrestin recruitment, primary screen, cell-based, luminescence, 7a,25-OHC stimulation, uHTS. 7a,25-OHC stimulated. actives 0.81% (n = 360,000). inhibition, % at 5 µM. G-protein coupled receptor 183 (Homo sapiens), P32249; in the data active = inhibition above about 38%;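 also: enzyme fragment complementation signal reports receptor beta-arrestin coupling in cells; 0% = agonist plus DMSO wells and 100% = wells without agonist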
# Target sequence (P32249 whole entry, looked up, the tested form may be a part): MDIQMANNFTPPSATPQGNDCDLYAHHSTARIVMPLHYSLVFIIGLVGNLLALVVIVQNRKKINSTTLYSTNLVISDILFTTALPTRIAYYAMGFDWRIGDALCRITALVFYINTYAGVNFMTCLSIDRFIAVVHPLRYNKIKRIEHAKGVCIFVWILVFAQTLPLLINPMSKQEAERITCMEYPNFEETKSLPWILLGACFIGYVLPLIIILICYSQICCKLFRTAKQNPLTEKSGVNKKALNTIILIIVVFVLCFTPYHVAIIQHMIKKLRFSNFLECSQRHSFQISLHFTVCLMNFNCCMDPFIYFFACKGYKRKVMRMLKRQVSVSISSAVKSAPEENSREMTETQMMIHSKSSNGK
# CCR6 antagonist – CCR6 receptor antagonists, primary screen, cell-based, CHO-K1, luminescence, beta-arrestin, uHTS; C-C chemokine receptor type 6 (Homo sapiens), P51684; CHO-K1 CCR6 PathHunter beta-arrestin, CCL20-stimulated; inhibition, % at 20 µM; actives 0.49% (n = 340,000);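 active = compounds whose inhibition of the agonist-driven luminescence signal at 20 µM reaches about 50%, limit read from the data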;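 also: cells stimulated with CCL20 at 14 nM final; plate controls were DMSO with CCL20 for no effect and DMSO without agonist for full effect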
# CXCR6 block – CXCR6 receptor inhibitors, primary screen, cell-based, beta-arrestin, luminescence, CHO-K1 PathHunter, 1536-well; C-X-C chemokine receptor type 6 (Homo sapiens), O00574; inhibition, % at 20 µM; actives 0.36% (n = 360,000); AID 602244, 2012; in the data active = inhibition above about 34%, passing the limit was not always enough;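 also: antagonist mode with CXCL16 agonist at 10 nM final; 0% = 10 nM CXCL16 with DMSO and 100% = unstimulated wells without agonist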
# EBI2 conf – EBI2 antagonist hit retest, beta-arrestin, confirmation, cell-based, single concentration, luminescence, 7a,25-OHC stimulation; shares compounds with EBI2 block; 7a,25-OHC antagonism; inhibition, % at 5 µM; actives 29% (n = 2,400); AID 651997, 2013;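 active = inhibition of at least 50%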
# EBI2 ag – EBI2 agonist activity of antagonist hits, confirmation, counter-screen for EBI2 antagonist project, cell-based, single concentration, agonist mode, luminescence | EBI2-expressing cells, 60 min; 0% vehicle, 100% 7α,25-dihydroxycholesterol control | activation, % at 5 µM | 2,400 tested, under 10 active | AID 652000, 2013 | shares compounds with EBI2 block;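 active = activation of at least 50%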
# bGal counter – E. coli beta-galactosidase enzyme inhibition, confirmation, counter-screen for EBI2 antagonist project, biochemical, luminescence, single concentration | shares compounds with EBI2 block | purified beta-galactosidase, luminescent Galacton Star, 15 min | inhibition, % at 5 µM | actives 1% (n = 2,400) | AID 652176, 2013;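 active = replicate-average signal at least 3 plate SD below neutral wells, shown as high inhibition, flagging enzyme-inhibiting false positives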;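 also: 0% = DMSO wells with enzyme and 100% = wells lacking enzyme; higher means stronger loss of beta-gal luminescence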
# * = called active by the depositor; . = no result shown.
SMILES,APJ agonist,APJ antagonist,EBI2 block,CCR6 antagonist,CXCR6 block,EBI2 conf,EBI2 ag,bGal counter
CC(Oc1ccc(F)cc1)C(=O)Nc1ccc2ccccc2c1 (configuration not stated),-1,-7,50*,-2,-2,30,1,-6
CCc1nnc(SC(C)C(=O)Nc2nccs2)n1C (configuration not stated),-2,8,-8,-8,-3,.,.,.
COc1cc(OC)cc(C(=O)NC(=S)Nc2cc3oc4ccccc4c3cc2OC)c1,-5,10,17,25,15,.,.,.
O=C(NCc1ccc(Cl)cc1)C1CCN(S(=O)(=O)c2cc([N+](=O)[O-])ccc2Cl)CC1,2,7,47*,-8,-7,39,2,-4
CCOC1=CC2=C(C(=O)C(Cl)=CC2=O)[C@@H]2CN(S(=O)(=O)c3ccc(C)cc3)[C@@H](c3ccccc3)[C@H]12,.,.,5,.,25,.,.,.
CCC(C)Nc1nc(Cl)nc(N(C#N)CN2C(=O)c3ccccc3S2(=O)=O)n1 (configuration not stated),-2,1,10,-2,22,.,.,.
O=C(NCc1cc(C(F)(F)F)ccc1Cl)c1cccc2c1C(=O)c1ccc(Cl)cc1S2(=O)=O,3,-28,.,.,.,.,.,.
Cc1cc(C)c(OCC(=O)N2CC=C(c3ccccc3)CC2)c(C)c1,-2,2,60*,2,1,71*,4,-3
Cc1cc(OC(C)C(=O)N2C[C@H]3C[C@@H](C2)c2cccc(=O)n2C3)c2c(C)c(C)c(=O)oc2c1 (some centres not stated),-4,3,-11,2,2,.,.,.
Cc1ccc(/C=C/C(=O)OCC(=O)NCCN2C(=O)CSC2=O)cc1,-4,9,56*,-8,-4,58*,2,0
COc1ccc(C)cc1S(=O)(=O)NCC(c1ccc2c(c1)OCO2)N1CCOCC1 (configuration not stated),-4,5,-7,11,0,.,.,.
Cc1ccc(OCCNC(=O)c2ccc(C)cc2)cc1,-3,-20,40*,1,4,31,-1,-10
CCOc1ccccc1NC(=O)COC(=O)C1CCC(=O)N1 (configuration not stated),-2,1,-2,4,0,.,.,.
Cc1ccc(C(=O)CC(=O)c2ccc(C(C)(C)C)cc2)cc1,-3,-2,16,22,-6,.,.,.
COc1ccc(C(c2nnnn2Cc2ccccc2)N2CCN(C/C=C/c3ccccc3)CC2)cc1 (configuration not stated),.,.,50*,.,16,20,1,-14
COc1ccc(-n2c(-c3ccco3)nc3c(cnn3-c3ccc(C)cc3)c2=O)cc1,1,8,43*,4,7,38,0,0
CSC(=S)N/N=C(\C)c1ccc(Br)cc1,-4,12,-2,45,19,.,.,.
CC(O)CNCc1ccc(Cl)cc1Cl (configuration not stated),-1,4,14,22,7,.,.,.
O=C(O)c1cc2c(s1)-c1ccccc1OC2,-1,-15,5,2,1,.,.,.
O=C(/C=C/c1ccc(Br)cc1)NC(=S)N1CCOCC1,-1,-7,64*,-2,-3,48,0,0
O=C(c1ccc2ccccc2c1)N1CCN(c2ccc(O)cc2)CC1,0,-15,57*,8,5,26,-1,-11
CC(O/N=C(\N)c1ccccc1)C(=O)Nc1cccc(C(F)(F)F)c1 (configuration not stated),0,13,-4,-3,1,.,.,.
CCOc1ccc(OCC)c(NC(=O)CN(c2ccc(C)cc2)S(=O)(=O)c2c(C)noc2C)c1,-4,-4,72*,19,9,34,0,2
CSc1ccc(CN2CCCC(N3CCN(c4ccccc4)CC3)C2)cc1 (configuration not stated),-4,21,3,13,6,.,.,.
COc1ccc2sc(-c3ccccc3OC)c(-c3ccc(SC)cc3)c2c1,.,.,16,.,8,.,.,.
CC(=O)OC[C@H]1O[C@@H](Oc2cc(O)cc3oc(-c4ccc(O)cc4)cc(=O)c23)[C@H](O[C@@H]2O[C@@H](C)[C@H](O)[C@@H](O)[C@H]2O)[C@@H](O)[C@@H]1O,-2,-10,-4,16,-4,.,.,.
O=C(c1ccc2c(=O)n3c(nc2c1)CCCCC3)N1CCN(c2ccc([N+](=O)[O-])cc2)CC1,5,-3,-17,-20,2,.,.,.
CC(=O)N(Cc1ccccc1)C1CC(=O)N(Cc2ccccc2)C1=O (configuration not stated),.,.,3,6,-1,.,.,.
COc1ccc(-n2nc3c(N4CCC(C(=O)NCCc5ccccc5C)CC4)nnc(C)c3c2C)cc1,4,-43,5,17,-2,.,.,.
CCN1C(=O)[C@H]2[C@@H](c3ccc(C)cc3)N[C@]3(CCCN(CCC(C)C)C3=O)[C@H]2C1=O,.,.,-6,.,-4,.,.,.
